This is an account of results in PMC10353488 (Journal of medicinal chemistry, 2020).

The target in one series is mouse ClpP (Mus musculus, UniProt O88696). As to the kind of experiment: In vitro casein degradation assay, mouse ClpP. It counts as biochemical. The note with it: 1 μM ClpP. In short, it runs like this: (§1)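 Human or mouse ClpP ORF minus the mitochondrial localization signal was codon-optimised, C-terminally His6-tagged, and expressed and purified from clpAPX-null E. coli. 1 μM enzyme, without AAA+ chaperone, was preincubated 30 min at 32 °C with compound or DMSO in 25 mM HEPES pH 7.6 buffer before adding 20 μM FITC-casein. Fluorescence (ex 490/em 525 nm) was read every 3 min over 3 h. ≥3 runs, ≥2 protein preparations.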

Series [1] relates to epithelial cervix adenocarcinoma (HeLa 229) cells. As to the kind of experiment: Cytotoxicity assay. In kind it is cell-based, human. To be noted: 50 μg/mL, 24 h.
The test system of a further series is ClpP. As to the kind of experiment: In vitro casein degradation assay without AAA+ chaperone. In kind it is biochemical. The note with it: FITC-casein 20 μM, 32°C, 3 h.
The test system of another series is S. aureus JE2. Nature of the series: Broth microdilution antibacterial assay, S. aureus JE2. In kind it is cell-based, Staphylococcus aureus. The note with it: concentrations up to 256 μg/mL.
In series [2] the test system is human keratinocyte (HaCaT) cells. As to the kind of experiment: Cytotoxicity assay. In kind it is cell-based. The note with it: 50 μg/mL, 24 h.
The test system of the next series is E. coli K12. As to the kind of experiment: Broth microdilution antibacterial assay, E. coli K12. It counts as cell-based, Escherichia coli. The note with it: concentrations up to 256 μg/mL.
Series [3] has as its target recombinant ClpP1 and ClpP2 from C. trachomatis L2 (Chlamydia trachomatis serovar D, UniProt O84712+P38002). As to the kind of experiment: In vitro casein degradation assay, chlamydial ClpP1/ClpP2. It counts as biochemical. To be noted: 6 μM ClpP1 and ClpP2. In short, it runs like this: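 C-terminal His6-tagged C. trachomatis L2 ClpP1 and ClpP2 (6 μM each) were purified from clpAPX-null E. coli and used without AAA+ chaperone. Enzyme was preincubated with compound or DMSO for 30 min at 32 °C in HEPES pH 7.6/KCl/MgCl2/DTT/glycerol buffer, then 20 μM FITC-casein was added. Fluorescence (ex 490/em 525 nm) was read every 3 min for 3 h. Unlabeled casein digests were run on SDS-PAGE. ≥3 runs, ≥2 protein preparations.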

The subject of series [4] is C. trachomatis serovar L2. Nature of the series: Inclusion forming units. In kind it is cell-based, Chlamydia trachomatis. To be noted: for impact on chlamydiae (infectious progeny, IFU): added 8 h after infection, 24 h; for inhibitory activity against chlamydiae (Figure 5a): ACP1b at 50 μg/mL, 40 at 50 μg/mL and 5.20 μg/mL.
In another series the test system is D. melanogaster. Nature of the series: Toxicity. In kind it is in vivo, Drosophila melanogaster. To be noted: 0.25, 0.5, and 1.0 mM. The method in brief: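 Eggs from two different crosses collected for 8 hours in culture flasks on solid agar base (5% w/v) topped with live baker's yeast plus sugar.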
In the next series the target is human ClpP (Homo sapiens, UniProt Q16740). As to the kind of experiment: In vitro casein degradation assay, human ClpP. In kind it is biochemical. To be noted: 1 μM ClpP. The method in brief: as §1
Series [5] can be described thus: Metabolic stability in human liver microsomes. It counts as in vitro ADME. To be noted: human liver microsomes with NADPH.
Another series relates to Chlamydia. To be noted: cited from earlier work.
The subject of another series is C. trachomatis. The note with it: cited from earlier work.
For series [6] the following is noted: cited from earlier work.
In another series the test system is N. meningitidis. The note with it: cited from earlier work.
A further series has as its system H. influenzae. The note with it: cited from earlier work.
For a further series, the system named is E. coli ClpP. The note with it: cited from earlier work.
Series [7] deals with recombinant ClpP from E. coli (Escherichia coli, UniProt P0A6G7). Nature of the series: In vitro casein degradation assay, E. coli ClpP. It counts as biochemical. To be noted: 1 or 0.1 (40 only) μM ClpP.
The test system of another series is HEp-2 cells. Nature of the series: Host cell morphology and viability under phase contrast microscopy. In kind it is cell-based, human. The note with it: 100 μg/mL. The method in brief:
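HEp-2 cells grown in DMEM with 2% L-glutamine and 10% FBS at 37 °C, infected with C. trachomatis L2 at MOI 1. Test compound added in triplicate at 8 hpi. After 16 h (24 h total incubation), host cell morphology and viability inspected by phase contrast microscopy against untreated control cells.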

mouse ClpP, sequence (O88696 53-272): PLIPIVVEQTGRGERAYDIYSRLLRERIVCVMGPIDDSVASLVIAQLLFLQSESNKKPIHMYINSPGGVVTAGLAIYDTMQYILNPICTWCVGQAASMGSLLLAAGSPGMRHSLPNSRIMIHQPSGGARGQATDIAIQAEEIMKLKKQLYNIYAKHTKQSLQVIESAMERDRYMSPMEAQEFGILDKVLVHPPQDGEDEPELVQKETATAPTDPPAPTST
human ClpP, sequence (Q16740 57-277): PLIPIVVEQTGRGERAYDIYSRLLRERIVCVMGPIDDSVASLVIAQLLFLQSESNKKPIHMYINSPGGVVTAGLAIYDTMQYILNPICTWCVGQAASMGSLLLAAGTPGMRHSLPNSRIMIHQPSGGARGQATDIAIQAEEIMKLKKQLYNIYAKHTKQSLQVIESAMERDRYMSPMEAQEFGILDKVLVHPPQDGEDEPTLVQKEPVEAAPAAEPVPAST
recombinant ClpP from E. coli, sequence (P0A6G7 15-207): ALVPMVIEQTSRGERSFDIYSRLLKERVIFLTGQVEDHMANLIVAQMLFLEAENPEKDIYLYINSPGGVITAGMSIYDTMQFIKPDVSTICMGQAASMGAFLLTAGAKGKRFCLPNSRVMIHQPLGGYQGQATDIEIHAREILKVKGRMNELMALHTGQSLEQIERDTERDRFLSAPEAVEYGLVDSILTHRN

As to `CC(C)(C(=O)NCCCc1ccccc1)S(=O)(=O)c1ccc(C(F)(F)F)cc1` [Compound 11, 2-Methyl-N-(3-Phenylpropyl)-2-((4-(trifluoromethyl)phenyl)sulfonyl)propanamide], the “activation of mouse ClpP” value on mouse ClpP is recorded as “activated”. Moreover, the “toxicity towards HeLa 229 cells” value in [1] was “presented toxicity”. For the same molecule, the “ClpP-dependent casein degradation in the absence of a chaperone” value (“ClpP-dependent casein degradation” for short) in the series on ClpP is reported as “enabled some species of ClpP to degrade casein”. For the same molecule, the bacterial death result with S. aureus JE2 and with E. coli K12 was “bacterial death was not observed” throughout. Also, the “toxicity towards HaCaT cells” value in [2] is recorded as “presented toxicity”. Moreover, the “activation of chlamydial ClpP1, ClpP2 or the ClpP1/2 dimer” value in series [3] is “some residual decomposition”. In addition, the “impact on chlamydiae (infectious progeny, IFU)” value (from here on “impact on chlamydiae”) in [4] (50 μg/mL) is “remarkable impact”. Moreover, the “toxicity against D. melanogaster (survival rate)” value (“toxicity against D. melanogaster” for short) in the series on D. melanogaster is listed as “did not show toxicity”. Also, the “activation of human ClpP” value at human ClpP is listed as “activated”. Moreover, in series [5], the “CL(int,H) Mean” value was 890.58 mL/(min*kg bodywgt.).

Take `CC(C)(C(=O)NCCCc1ccccc1)S(=O)(=O)c1ccccc1` [Compound 9, 2-Methyl-N-(3-Phenylpropyl)-2-(phenylsulfonyl)propanamide]: in the series with ClpP, the “ClpP-dependent casein degradation” value was “little or no degradation”. For the same molecule, the “activation of chlamydial ClpP1, ClpP2 or the ClpP1/2 dimer” value in [3] is on record as “some residual decomposition”.

In the case of `C[C@H]1c2cccc(O)c2C(=O)C2=C(O)[C@]3(O)C(=O)C(C(N)=O)=C(O)[C@@H](N(C)C)[C@@H]3[C@@H](O)[C@@H]21.O` [Doxycycline], the “minimal chlamydicidal concentrations (MCCs)” value with Chlamydia is 1 µg/mL.

Turning to `CC[C@H]1OC(=O)[C@H](C)[C@@H](O[C@H]2C[C@@](C)(OC)[C@@H](O)[C@H](C)O2)[C@H](C)[C@@H](O[C@@H]2O[C@H](C)C[C@H](N(C)C)[C@H]2O)[C@](C)(O)C[C@@H](C)CN(C)[C@H](C)[C@@H](O)[C@]1(C)O` [Azithromycin], in the series on Chlamydia, the “minimal chlamydicidal concentrations (MCCs)” value was 4 µg/mL.

On to `CC(C)(C(=O)NCCOc1ccccc1)S(=O)(=O)c1ccc(C(F)(F)F)cc1` [Compound 24, 2-Methyl-N-(2-Phenoxyethyl)-2-))4-(trifluoromethyl)phenyl(sulfonyl(propenamide], for which the “toxicity towards HaCaT cells” value in series [2] is “more tolerated”. In [4] (50 μg/mL), the “impact on chlamydiae” value was “remarkable impact”. Also, the “toxicity against D. melanogaster” value in the series on D. melanogaster is listed as “did not show toxicity”. In addition, the “CL(int,H) Mean” value in [5] is 1840.91 mL/(min*kg bodywgt.).

`CC(C)(C(=O)NCCSc1ccccc1Cl)S(=O)(=O)c1ccc(C(F)(F)F)cn1` [Compound 1]: the “formation of infectious EBs” value in the series with C. trachomatis was “drastic decrease”. The “fold less potent than ADEP1” value in series [6] was 10-20 fold. The “antibacterial activity against N. meningitidis” value with N. meningitidis was 64 µg/mL. In addition, the “antibacterial activity against H. influenzae” value in the series with H. influenzae was 32 µg/mL.

For the molecule `CC(C)(C(=O)NCCCc1ccccc1)S(=O)(=O)c1ccc(C(F)(F)F)cn1` [Compound 2], the “formation of infectious EBs” value with C. trachomatis is given as “drastic decrease”. In addition, the “activation of E. coli ClpP in an enzymatic assay” value in the series on E. coli ClpP was “activate”. The “fold less potent than ADEP1” value in series [6] is 10-20 fold. For the same molecule, the “antibacterial activity against N. meningitidis” value with N. meningitidis was 16 µg/mL. Further, the “antibacterial activity against H. influenzae” value in the series with H. influenzae was 8 µg/mL. The “inhibitory activity against chlamydiae (Figure 5a)” value in series [4] is “good inhibitory activity”.

For the molecule `CC(C)(C(=O)N1CCN(Cc2ccc(Cl)cc2)CC1)S(=O)(=O)c1ccc(C(F)(F)F)cn1` [Compound 40, 2-methyl-1-(4-(4-Chlorobenzyl)piperazin-1-yl)-2-((5-(trifluoromethyl)pyridin-2-yl)sulfonyl) propan-1-one], the “activation of mouse ClpP” value at mouse ClpP is given as “did not activate”. Further, the “toxicity towards HeLa 229 cells” value in [1] is listed as “not toxic”. For the same molecule, the “ClpP-dependent casein degradation” value in the series on ClpP is reported as “enabled some species of ClpP to degrade casein”. Moreover, the bacterial death entry in the series on S. aureus JE2 and in the series with E. coli K12 was “bacterial death was not observed” in each case. In addition, the “activation of E. coli ClpP” value in series [7] is “strong activator”. Moreover, in [4] (12.5 μg/mL), the “inclusion yields lower than the untreated cells” value is “around 60%”. In [4] (50 μg/mL), the “impact on chlamydiae” value was “remarkable impact”. Also, in series [4] (50 μg/mL, washout experiment), the “mechanism of action (bacteriostatic or bactericidal)” value is “bacteriostatic”. The “activity compared with penicillin” value in series [4] (40 at 50 μg/mL, penicillin at 5 U/mL ~ 3 μg/mL) is “on par with penicillin”. Besides, the “activity compared with spectinomycin” value in series [4] (40 at 50 μg/mL, spectinomycin at 128 μg/mL) is listed as “superior activity than spectinomycin”. For the same molecule, the “inhibitory activity against chlamydiae (Figure 5a)” value in [4] is given as “good inhibitory activity”. Besides, in the series with HEp-2 cells, the “cell toxicity to host cells” value was “did not observe cell toxicity”. Moreover, the “toxicity against D. melanogaster” value in the series with D. melanogaster is on record as “did not show toxicity”. Also, the “activation of human ClpP” value at human ClpP is listed as “did not activate”.
